Measurements taken from ChEMBL document CHEMBL2029214, “Radiosynthesis and evaluation of an (18)F-labeled positron emission tomography (PET) radioligand for brain histamine subtype-3 receptors based on a nonimidazole 2-aminoethylbenzofuran chemotype” (J Med Chem, 2012).

Tests used:
Brain [1] = assay: Drug uptake in FVB mouse whole brain at 73+/-29 uCi, iv at 90 mins by PET imaging; type: ADME, organism-based; conditions: in vivo, 1.5 h
Outline: (§1)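 Dynamic microPET ran 120 min with frames of 20 s to 20 min, without attenuation or scatter correction. Decay-corrected whole-brain curves expressed as SUV = (%ID/cm3) × (g body weight).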

Brain [2] = assay: Drug uptake in FVB mouse whole brain at 73+/-29 uCi, iv administered 30 mins post-ciproxifan treatment measured at 4.5 mins by PET imaging; type: ADME, organism-based; conditions: in vivo, 0.075 h; outline: as §1
Brain [3] = assay: Drug uptake in FVB mouse whole brain at 73+/-29 uCi, iv administered 30 mins post-(R)-(4-fluorophenyl)(2-(2-(2-methylpyrrolidin-1-yl)ethyl)benzofuran-5-yl)methanone treatment measured at 90 mins by PET imaging; type: ADME, organism-based; conditions: in vivo, 1.5 h; outline: as §1
Brain [4] = assay: Drug uptake in FVB mouse whole brain at 73+/-29 uCi, iv administered 30 mins post-(R)-(2-(2-(2-methylpyrrolidin-1-yl)ethyl)benzofuran-5-yl)(4-nitrophenyl)methanone treatment measured at 90 mins by PET imaging; type: ADME, organism-based; conditions: in vivo, 1.5 h; outline: as §1
Hippocampus [5] = assay: Drug uptake in rhesus monkey hippocampus at 3.91+/-0.46 mCi, iv by PET imaging; type: ADME, organism-based, Macaca mulatta; conditions: in vivo
Outline: (§2)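 Male rhesus monkeys (7.3 ± 0.8 kg; n = 4 baseline), ketamine 10 mg/kg i.m. then 1.5% isoflurane in O2. […] [18F]ligand given i.v. Focus 220 microPET, 180 min (one scan 120 min), 45 frames 30 s–5 min, scatter/attenuation corrected, decay-corrected; template-normalized regions; uptake as SUV.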

[6] = Drug uptake in rhesus monkey thalamus at 3.91+/-0.46 mCi, iv by PET imaging; type: ADME, organism-based, Macaca mulatta; conditions: in vivo; outline: as §2
Striatum [7] = assay: Drug uptake in rhesus monkey striatum at 3.91+/-0.46 mCi, iv at 180 mins by PET imaging; type: ADME, organism-based, Macaca mulatta; conditions: in vivo, 3 h; outline: as §2
[8] = Drug uptake in rhesus monkey frontal cortex at 3.91+/-0.46 mCi, iv at 180 mins by PET imaging; type: ADME, organism-based, Macaca mulatta; conditions: in vivo, 3 h; outline: as §2
[9] = Drug uptake in rhesus monkey cerebellum at 3.91+/-0.46 mCi, iv at 180 mins by PET imaging; type: ADME, organism-based, Macaca mulatta; conditions: in vivo, 3 h
Hippocampus [10] = assay: Drug uptake in rhesus monkey hippocampus at 3.91+/-0.46 mCi, iv at 180 mins by PET imaging; type: ADME, organism-based, Macaca mulatta; conditions: in vivo, 3 h; outline: as §2
[11] = Drug uptake in rhesus monkey thalamus at 3.91+/-0.46 mCi, iv at 180 mins by PET imaging; type: ADME, organism-based, Macaca mulatta; conditions: in vivo, 3 h; outline: as §2
[12] = Drug uptake in rhesus monkey skull at 3.91+/-0.46 mCi, iv at 180 mins by PET imaging; type: ADME, organism-based, Macaca mulatta; conditions: in vivo, 3 h
Striatum [13] = assay: Drug uptake in rhesus monkey striatum at 3.91+/-0.46 mCi, iv administered 30 mins post-ciproxifan treatment measured at 180 mins by PET imaging; type: ADME, organism-based, Macaca mulatta; conditions: in vivo, 3 h; outline: as §2
[14] = Drug uptake in rhesus monkey frontal cortex at 3.91+/-0.46 mCi, iv administered 30 mins post-ciproxifan treatment measured at 180 mins by PET imaging; type: ADME, organism-based, Macaca mulatta; conditions: in vivo, 3 h; outline: as §2
[15] = Drug uptake in rhesus monkey cerebellum at 3.91+/-0.46 mCi, iv administered 30 mins post-ciproxifan treatment measured at 180 mins by PET imaging; type: ADME, organism-based, Macaca mulatta; conditions: in vivo, 3 h
Hippocampus [16] = assay: Drug uptake in rhesus monkey hippocampus at 3.91+/-0.46 mCi, iv administered 30 mins post-ciproxifan treatment measured at 180 mins by PET imaging; type: ADME, organism-based, Macaca mulatta; conditions: in vivo, 3 h; outline: as §2
[17] = Drug uptake in rhesus monkey thalamus at 3.91+/-0.46 mCi, iv administered 30 mins post-ciproxifan treatment measured at 180 mins by PET imaging; type: ADME, organism-based, Macaca mulatta; conditions: in vivo, 3 h; outline: as §2
Striatum [18] = assay: Drug uptake in rhesus monkey striatum at 3.91+/-0.46 mCi, iv administered 30 mins post-(R)-(4-fluorophenyl)(2-(2-(2-methylpyrrolidin-1-yl)ethyl)benzofuran-5-yl)methanone treatment measured up to 180 mins by PET imaging; type: ADME, organism-based, Macaca mulatta; conditions: in vivo; outline: as §2
[19] = Drug uptake in rhesus monkey frontal cortex at 3.91+/-0.46 mCi, iv administered 30 mins post-(R)-(4-fluorophenyl)(2-(2-(2-methylpyrrolidin-1-yl)ethyl)benzofuran-5-yl)methanone treatment measured up to 180 mins by PET imaging; type: ADME, organism-based, Macaca mulatta; conditions: in vivo
[20] = Drug uptake in rhesus monkey cerebellum at 3.91+/-0.46 mCi, iv administered 30 mins post-(R)-(4-fluorophenyl)(2-(2-(2-methylpyrrolidin-1-yl)ethyl)benzofuran-5-yl)methanone treatment measured up to 180 mins by PET imaging; type: ADME, organism-based, Macaca mulatta; conditions: in vivo
Hippocampus [21] = assay: Drug uptake in rhesus monkey hippocampus at 3.91+/-0.46 mCi, iv administered 30 mins post-(R)-(4-fluorophenyl)(2-(2-(2-methylpyrrolidin-1-yl)ethyl)benzofuran-5-yl)methanone treatment measured up to 180 mins by PET imaging; type: ADME, organism-based, Macaca mulatta; conditions: in vivo; outline: as §2
[22] = Drug uptake in rhesus monkey thalamus at 3.91+/-0.46 mCi, iv administered 30 mins post-(R)-(4-fluorophenyl)(2-(2-(2-methylpyrrolidin-1-yl)ethyl)benzofuran-5-yl)methanone treatment measured up to 180 mins by PET imaging; type: ADME, organism-based, Macaca mulatta; conditions: in vivo; outline: as §2
[23] = Drug uptake in rhesus monkey skull at 3.91+/-0.46 mCi, iv administered 30 mins post-(R)-(4-fluorophenyl)(2-(2-(2-methylpyrrolidin-1-yl)ethyl)benzofuran-5-yl)methanone treatment measured up to 180 mins by PET imaging; type: ADME, organism-based, Macaca mulatta; conditions: in vivo
[24] = Metabolic stability in monkey whole blood assessed as compound remaining after 2.5 hrs by radio-HPLC; type: ADME, tissue-based, Macaca mulatta; conditions: rhesus monkey, read-out: Stability
Outline: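 [18F]Radioligand was incubated in monkey whole blood at room temperature for 2.5 h in vitro, n = 6. Unchanged fraction was measured by radio-HPLC on reverse-phase C18 in a radial compression module, eluted at 2.0 mL/min with MeOH:H2O:Et3N (85:15:0.1).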

[25] = Metabolic stability in monkey plasma assessed as compound remaining after 2.5 hrs by radio-HPLC; type: ADME, cell-free, Macaca mulatta; conditions: rhesus monkey, read-out: Stability
Outline: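 Radioligand incubated in monkey plasma in vitro at room temperature for 2.5 h; percent unchanged by reverse-phase radio-HPLC (C18 radial compression, MeOH:H2O:Et3N 85:15:0.1, 2.0 mL/min); n = 6.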

Plasma [26] = assay: Drug metabolism in rhesus monkey plasma assessed as decrease in unchanged compound at 3.87 mCi, iv by radio-HPLC; type: ADME, organism-based, Macaca mulatta; conditions: in vivo
Plasma [27] = assay: Drug metabolism in rhesus monkey plasma assessed as decrease in unchanged compound at 3.87 mCi, iv administered 30 mins post-ciproxifan treatment by radio-HPLC; type: ADME, organism-based, Macaca mulatta; conditions: in vivo, 0.5 h
Plasma [28] = assay: Drug metabolism in rhesus monkey plasma assessed as decrease in unchanged compound at 3.87 mCi, iv administered 30 mins post-(R)-(4-fluorophenyl)(2-(2-(2-methylpyrrolidin-1-yl)ethyl)benzofuran-5-yl)methanone treatment by radio-HPLC; type: ADME, organism-based, Macaca mulatta; conditions: in vivo, 0.5 h
Plasma [29] = assay: Drug metabolism in rhesus monkey plasma assessed as radiometabolite formation at 3.87 mCi, iv by radio-HPLC; type: ADME, organism-based, Macaca mulatta; conditions: in vivo
Plasma [30] = assay: Drug metabolism in rhesus monkey plasma assessed as radiometabolite formation at 3.87 mCi, iv administered 30 mins post-ciproxifan treatment by radio-HPLC; type: ADME, organism-based, Macaca mulatta; conditions: in vivo, 0.5 h
Plasma [31] = assay: Drug metabolism in rhesus monkey plasma assessed as radiometabolite formation at 3.87 mCi, iv administered 30 mins post-(R)-(4-fluorophenyl)(2-(2-(2-methylpyrrolidin-1-yl)ethyl)benzofuran-5-yl)methanone treatment by radio-HPLC; type: ADME, organism-based, Macaca mulatta; conditions: in vivo, 0.5 h
[32] = Unbound fraction in rhesus monkey plasma at 3.91+/-0.46 mCi, iv by ultrafiltration; type: ADME, organism-based, Macaca mulatta
Outline: (§3)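 Arterial plasma from monkeys scanned at baseline or 30 min after unlabeled ligand (1.0 mg/kg i.v.) pretreatment; free fraction of [18F]ligand measured by ultrafiltration, each plasma sample in triplicate.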

[33] = Unbound fraction in rhesus monkey plasma at 3.91+/-0.46 mCi, iv administered 30 mins post-(R)-(4-fluorophenyl)(2-(2-(2-methylpyrrolidin-1-yl)ethyl)benzofuran-5-yl)methanone treatment by ultrafiltration; type: ADME, organism-based, Macaca mulatta; outline: as §3
Brain [34] = assay: Drug metabolism in rhesus monkey brain assessed as radiodefluorination at 3.91 mCi, iv by PET; conditions: in vivo

- SUV (Brain [1]): 2.3
- SUV (Brain [2]): 1.98
- SUV (Brain [3]): < 1.2
- SUV (Brain [4]): < 1.2
- Drug uptake (Hippocampus [5]): Active
- Drug uptake [6]: Active
- Drug uptake (Striatum [7]): Not Active
- Drug uptake [8]: Not Active
- Drug uptake [9]: Not Active
- Drug uptake (Hippocampus [10]): Not Active
- Drug uptake [11]: Not Active
- Drug uptake [12]: Not Active
- Drug uptake (Striatum [13]): Not Active
- Drug uptake [14]: Not Active
- Drug uptake [15]: Active
- Drug uptake (Hippocampus [16]): Not Active
- Drug uptake [17]: Not Active
- Drug uptake (Striatum [18]): Not Active
- Drug uptake [19]: Not Active
- Drug uptake [20]: Not Active
- Drug uptake (Hippocampus [21]): Not Active
- Drug uptake [22]: Not Active
- Drug uptake [23]: Not Active
- remaining at 2.5 h [24]: 98.4%
- remaining at 2.5 h [25]: 99.2%
- Drug metabolism (Plasma [26]): Active
- Drug metabolism (Plasma [27]): Active
- Drug metabolism (Plasma [28]): Active
- Drug metabolism (Plasma [29]): Active
- Drug metabolism (Plasma [30]): Active
- Drug metabolism (Plasma [31]): Active
- fraction unbound [32]: 0.0208
- fraction unbound at 0.5 h [33]: 0.014
- Drug metabolism (Brain [34]): Not Active
SMILES: C[C@@H]1CCCN1CCc1cc2cc(C(=O)c3ccc([18F])cc3)ccc2o1
